Assay outcomes deposited in PubChem BioAssay by several laboratories.
Shown are actives, neighbours in structure and some others; about 3.1% of the full set was active somewhere.
MEKK2mut PB1 HTS: signal of MEK5 binding to mutant human MEKK2 PB1 domain; bead flow cytometry, Alexa488-MEK5 binding to MEKK2 mutant; percent response, % at 10 µM; 290,000 tested, 0.35% active; AID 1530; in the data active = percent response above about 24%, passing the limit was not always enough
UBC13 polyUb: blocks human UBC13 polyubiquitin chain formation; AID 485273; inhibition, % at 20 µM; 330,000 tested, 0.47% active; TR-FRET; P61088; in the data active = inhibition above about 45%, passing the limit was not always enough
PREPL inh: inhibits the human prolyl oligopeptidase-like enzyme | Q4J6C6 | recombinant PREPL, fluorescence polarization activity-based probe | inhibition, % at 5.96 µM | 320,000 tested, 0.68% active;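 note: 0% = enzyme with DMSO and 100% = wells lacking enzyme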
MEKK2 WT-MEK5: raises or lowers MEK5 binding to wildtype human MEKK2 PB1 domain; Q9Y2U5; bead flow cytometry, Alexa488-MEK5 binding to MEKK2 WT; actives lie on both sides; binding response (% of control), % at 10 µM; 290,000 tested, 1.1% active; AID 1531; in the data active = binding response below about 67% or above about 130%
MEKK3 PB1 HTS: MEKK3-MEK5 PB1 interaction, increase or decrease; Q99759; bead-based flow cytometry, Alexa488-MEK5 binding to MEKK3; actives lie on both sides; 0 = blocked by unlabeled MEK5, 100 = vehicle; binding response (% of control), % at 10 µM; 290,000 tested, 1.4% active; AID 1529;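 active = binding response more than 3 SD above or below the average of its plate-row segment, actives on both sides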;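 note: Alexa488 bead fluorescence after subtracting the streptavidin-only scavenger bead signal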
Target sequence (Q99759 whole entry, looked up): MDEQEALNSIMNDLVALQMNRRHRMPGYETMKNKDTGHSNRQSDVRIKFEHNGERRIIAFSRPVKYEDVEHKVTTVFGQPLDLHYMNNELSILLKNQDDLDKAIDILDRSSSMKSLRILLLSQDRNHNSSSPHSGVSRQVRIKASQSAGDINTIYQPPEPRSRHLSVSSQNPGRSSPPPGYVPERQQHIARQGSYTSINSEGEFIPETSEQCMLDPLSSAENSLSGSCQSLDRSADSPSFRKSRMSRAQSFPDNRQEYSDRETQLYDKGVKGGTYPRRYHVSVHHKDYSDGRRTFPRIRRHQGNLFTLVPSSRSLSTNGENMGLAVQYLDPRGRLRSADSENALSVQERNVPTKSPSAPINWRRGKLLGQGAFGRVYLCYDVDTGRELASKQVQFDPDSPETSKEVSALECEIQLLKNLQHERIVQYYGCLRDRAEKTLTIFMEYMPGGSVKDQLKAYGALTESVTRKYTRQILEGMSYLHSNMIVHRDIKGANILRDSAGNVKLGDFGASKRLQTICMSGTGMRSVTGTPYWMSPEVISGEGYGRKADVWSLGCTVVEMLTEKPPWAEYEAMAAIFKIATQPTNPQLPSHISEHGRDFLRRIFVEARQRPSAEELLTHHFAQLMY
Apaf1 inhib: blocks human Apaf-1 apoptosome activity; reconstituted apoptosome caspase-3 activity, DEVD-Rh110 fluorescence; 330,000 tested, 0.71% active; AID 489030; O14727; inhibition, % at 20 µM; active = inhibition of at least 40% at 20 µM;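 note: plate controls were DMSO wells for no effect and DEVD-CHO caspase inhibitor wells for full effect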
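System: reconstituted apoptosome with Apaf-1, cytochrome c, caspase-9, procaspase-3, dATP; Signal: Rh110 fluorescence intensity; Schedule: 30 min compound preincubation, 50 min activation, room temperature; Reagent: cytochrome c trigger plus (Z-DEVD)2-Rh110 caspase-3 substrate.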
PREPL confirm: human PREPL inhibition, confirmation | shares compounds with PREPL inh | recombinant PREPL, fluorescence polarization activity probe | inhibition, % at 5.96 µM | 2,000 tested, 67% active | AID 2803;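 note: 0% = protein with DMSO and 100% = wells lacking protein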
* = called active by the depositor; ? = inconclusive; . = no result given. Cut-off read from the data, not from the text of the source, unless noted: active = inhibition above about 43%; inactive = the rest.

SMILES	MEKK2mut PB1 HTS	UBC13 polyUb	PREPL inh	MEKK2 WT-MEK5	MEKK3 PB1 HTS	Apaf1 inhib	PREPL confirm
C[n+]1c(-c2ccccc2)sc([S-])c1-c1ccccc1	.	1	57*	.	.	8	69*
CCOc1cc(N2CCOCC2)c(OCC)cc1NC(=O)CN1C(=O)NC(Cc2ccccc2)C1=O (centres undefined)	-3	-2	54*	96	97	-1	56*
CCC(CO)Oc1cc(NCc2ccccc2F)c2ncn(C(C)C)c2c1 (centres undefined)	.	-5	35	.	.	14	.
COc1ccc(COc2cc(-c3cccc(OC)c3)nc3ccc(NC(=O)c4ccc(N(C)C)cc4)cc23)cc1	3	1	8	95	100	-2	.
Nc1[nH]nc2c1NN(c1ccc(Cl)cc1Cl)N2	-5	-20	43*	88	84	21	13
CC(C)NC(=S)N1CCCN(c2ncccc2[N+](=O)[O-])CC1	9	3	10	107	107	1	.
COc1cc(/C=C2/C(=O)NN(c3ccc(Cl)c(Cl)c3)C2=O)cc([N+](=O)[O-])c1O	0	.	53*	93	96	.	20
O=C(O)c1ccc(N/N=C/c2ccc(-c3cccc(Cl)c3)o2)cc1	-16	6	57*	93	94	-9	55*
COc1ccc(NC(=O)CC(Cc2ccccc2)C(=O)O)cc1 (centres undefined)	-8	5	-3	90	92	-11	.
CCC1CCCCN1C(=O)CSc1nnc(N)s1 (centres undefined)	.	8	8	.	.	-6	.
C#CCOCCOCCOCCNc1nc(N2CCN(C(=O)[C@H]([C@@H](C)CC)n3cc([C@@H](N)CO)nn3)CC2)nc(N2CCN(C(=O)[C@H](Cc3ccc(O)cc3)n3cc([C@@H](N)CC(C)C)nn3)CC2)n1	3	9	25	116	75	10	.
COc1ccc(-n2ncc3c2CC(C)(C)CC3NC(=O)C2=CC(=O)CC(C)(C)O2)cc1 (centres undefined)	0	9	3	99	103	-8	.
Cc1ccccc1NC(=O)C(C#N)Cc1cccnc1 (centres undefined)	-3	4	70*	96	97	-15	1
O=C(Nc1ccc2c(c1)CCC2)C1CCN(c2c3c(nc4ncnn24)CCC3)CC1	3	7	46*	105	101	-3	43
Cc1ccc(C)n1-c1ccc(C(=O)NN)s1	-3	-4	56*	98	96	3	17
Cc1cc(C)c(S(=O)(=O)N2CCCCC2CCNC(=O)C(=O)NCc2cccnc2)c(C)c1 (centres undefined)	.	-6	13	.	.	12	.
C=CCN1C(=O)/C(=C/c2ccsc2)SC1=S	3	-9	-4	101	102	2	.
Cc1c(CCOC(=O)c2cccc([N+](=O)[O-])c2)sc[n+]1CC(=O)c1ccccc1	-2	11	51*	113	118	8	21
Cc1cc(SCC(=O)c2cccs2)n2nc(C)c(-c3ccccc3)c2n1	-2	-7	5	95	114	13	.
O=C(NNC(=O)c1ccc(Cl)nc1)c1ccncc1	.	-1	3	.	.	-11	.
CCN(CC)CCCN1C=C2C(=O)C(C)(OC(=O)C3CCCC3)C(=O)C=C2C=C1c1ccsc1 (centres undefined)	1	-90	43*	93	91	30	25
CC(C)c1ccc(CN2CCSCC2)cc1	2	-7	10	104	100	2	.
CC1CCN(c2nc(/C=C/c3ccccc3)nc3ccccc23)CC1	6	4	6	112	101	16	.
CCC1(C)NC(=O)N(CC(=O)Nc2cc(C)on2)C1=O (centres undefined)	.	-15	6	.	.	3	.
CN(C)S(=O)(=O)c1cccc(-c2csc(=Nc3ccccc3)n2CCCN2CCOCC2)c1	5	12	56*	107	99	-7	55*
SMILES	MEKK2mut PB1 HTS	UBC13 polyUb	PREPL inh	MEKK2 WT-MEK5	MEKK3 PB1 HTS	Apaf1 inhib	PREPL confirm
COc1ccc(NC(=O)NCCCN2CCN(c3ccccc3F)CC2)cc1	-5	16	49*	103	96	-13	35
COc1ccccc1C(=O)NCCC(=O)NC(C)c1ccc(-n2ccnc2)cc1 (centres undefined)	.	2	17	.	.	8	.
O=C(NCCc1ccccc1)c1ccc2c(c1)S(=O)(=O)c1cc(Cl)ccc1C2=O	.	-19	56*	.	.	17	20
O=C(C1=C[C@@H](c2ccc(Br)cc2)C[C@@H](OCCCCO)O1)N1CCN(Cc2ccc3c(c2)OCO3)CC1	3	23	67*	98	97	30	59*
Oc1ccc(/C=N/Nc2ccnc3cc(Cl)ccc23)cc1O	-15	-8	54*	103	93	5	36
COc1cc(/C=C2/C(=N)N3OC(C)=CC3=NC2=O)ccc1OC(=O)c1ccco1	-11	5	46*	93	100	-2	60*
Cc1ccc(Nc2c(-c3ccccn3)nc3cc(C)ccn23)cc1	-8	42	74*	94	105	-10	58*
COC(=O)c1cc(S(=O)(=O)N2CCN(c3ccc(C(C)=O)cc3)CC2)cn1C	-3	-10	1	102	100	-10	.
O=C(Cn1cc(C(F)(F)F)cc(Cl)c1=O)Nc1cccc(S(=O)(=O)N2CCCCC2)c1	.	7	-1	.	.	-8	.
CC(Nc1nc(-c2ccc(F)cc2)cs1)c1nc2cc(Cl)c(N3CCCCC3)cc2n1CCOCCO (centres undefined)	3	1	55*	103	103	31	50*
CC(=O)N1CCN(C(=O)c2cc(S(=O)(=O)N(C)Cc3ccccc3)ccc2Cl)CC1	.	2	.	.	.	7	.
Cc1ccc(Cl)cc1N1CCN(CC(=O)NC2CCCc3ccccc32)CC1 (centres undefined)	-3	-16	12	94	97	25	.
COc1ccc(-c2cnnc(N/N=C/c3ccc(O)c(O)c3)n2)cc1	0	-16	73*	102	97	1	37
COc1ccc(NC(=O)N(C)C[C@H]2Oc3ccc(NC(=O)CCN4CCOCC4)cc3C(=O)N([C@@H](C)CO)C[C@H]2C)cc1	.	8	7	.	.	2	.
O=C(COC(=O)c1cccc(S(=O)(=O)N2CCOCC2)c1)Nc1ccc2c(c1)OCO2	-1	6	1	98	95	7	.
CCn1c(CSc2nnc(-c3ccoc3C)n2C)nc2cc(S(=O)(=O)N(C)C)ccc21	2	-2	6	101	98	8	.
O=C(O)c1cc(O)c2c(c1)[C@H]([C@H]1c3cc(C(=O)O)cc(O)c3C(=O)c3c(O[C@@H]4O[C@H](CO)[C@@H](O)[C@H](O)[C@H]4O)cccc31)c1cccc(OC3O[C@H](CO)[C@@H](O)[C@H](O)[C@H]3O)c1C2=O (some centres undefined)	.	?	105*	.	.	89*	92*
